An excerpt weighted towards active compounds, which were near 3.1% of everything screened.
KCNQ1 block – blocks the human KCNQ1 potassium channel | P51787 | CHO-K1 KCNQ1, FluxOR thallium flux fluorescence; active compounds read high | B-score at 10 µM | actives 1.3% (n = 310,000) | AID 2642;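 active = compounds whose thallium flux B-score, printed positive for inhibition, exceeds three library SD while starting fluorescence stays within three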;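 note: channel opened by potassium depolarization with thallium stimulus after 20 min compound exposure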
KCNK3 inh – human KCNK3 channel inhibition, primary screen | actives 0.84% (n = 340,000) | B-score at 10 µM | CHO-KCNK3 thallium flux, FluxOR fluorescence; active compounds read low;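 active = B-score under library mean minus 4 SD, starting fluorescence ratio at most library mean plus 5 SD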;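 note: more negative B-score means stronger inhibition of thallium flux through KCNK3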
KCNK9 inh – inhibitors of human KCNK9 two-pore domain potassium channel; B-score at 10 µM; actives 1.2% (n = 310,000); AID 488922; HEK293 KCNK9, FluxOR thallium flux fluorescence; active compounds read low;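 active = ratio B-score over 3 SD below the library mean, with starting fluorescence within 5 SD of its mean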;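 note: negative B-score means less thallium flux so channel inhibition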
Target sequence (Q9NPC2 whole entry, looked up, the tested form may be a part): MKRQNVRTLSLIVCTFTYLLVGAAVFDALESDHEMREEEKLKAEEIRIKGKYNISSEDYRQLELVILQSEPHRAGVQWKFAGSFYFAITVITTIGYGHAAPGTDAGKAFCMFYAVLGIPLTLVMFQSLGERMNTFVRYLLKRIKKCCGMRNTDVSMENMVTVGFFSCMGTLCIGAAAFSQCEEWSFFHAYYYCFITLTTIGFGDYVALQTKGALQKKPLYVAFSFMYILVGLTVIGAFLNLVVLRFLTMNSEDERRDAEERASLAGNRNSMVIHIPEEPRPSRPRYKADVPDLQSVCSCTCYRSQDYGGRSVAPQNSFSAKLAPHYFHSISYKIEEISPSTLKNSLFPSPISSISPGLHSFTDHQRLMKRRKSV
hERG rescue – compounds protecting human hERG from proarrhythmic drug block; Q12809; CHO-hERG, FluxOR thallium flux, dofetilide IC70 present; activation (rescue from dofetilide block), less the hit threshold, % at 10 µM; actives 0.51% (n = 310,000); AID 1511;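 active = activation above the mean of controls blocked by dofetilide plus 5 SD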;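 note: thallium influx through hERG after potassium depolarization seen as dye fluorescence rise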
KCNQ1 act – human KCNQ1 channel potentiation or activation; P51787; CHO-K1 KCNQ1, thallium flux FluxOR fluorescence; active compounds read high; B-score at 10 µM; actives 0.35% (n = 310,000); AID 2648;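 active = fluorescence ratio B-score, a plate-corrected score, at least three library SD, with initial intensity B-score within 5 SD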
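System: CHO-K1 cells stably expressing KCNQ1 / Medium: assay buffer for compound exposure, DMSO matched across wells / Reagent: thallium- and potassium-containing depolarizing buffer / Compound: one concentration, matched DMSO / Incubation: 20 min compound pretreatment at room temperature / Measured by: kinetic FluxOR fluorescence, 10 s baseline plus 110 s post-stimulus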
KCNK3 inh conf – human KCNK3 channel inhibition, confirmation assay | actives 99% (n = 2,400) | CHO-KCNK3 thallium flux, FluxOR fluorescence; 0% buffer, 100% carvedilol maximal block | ratio percent of control, % at 10 µM | shares compounds with KCNK3 inh | AID 651638;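 active = ratio percent of control, averaged over triplicates, above buffer control mean plus 5 SD, cut at about 64% in these data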;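 note: ratio is the fluorescence rise from min to max over baseline after thallium stimulus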
KCNK3 noninduced – activity in cells without induced KCNK3 expression | shares compounds with KCNK3 inh | non-induced KCNK3 parental cells, FluxOR thallium flux; active compounds read low | thallium flux ratio (lower = more inhibition) at 10 µM | actives 40% (n = 2,400) | AID 651747;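 active = thallium flux ratio, averaged over three wells, more than 5 SD below the buffer control mean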;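 note: host cells are CHO cells without KCNK3 induction; ratio is peak minus trough fluorescence over baseline then normalized to buffer controls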
Numbers without * were called inactive; i = inactive; · = no result given.

SMILES	KCNQ1 block	KCNK3 inh	KCNK9 inh	hERG rescue	KCNQ1 act	KCNK3 inh conf	KCNK3 noninduced
CC(C)N(C(=S)NC1CC2CCC1C2)c1ccccc1 (stereo not drawn)	i	-9.76*	i	-16.6	i	118.0*	0.16*
Cc1nnc(SCC(=O)N(C)C2CCCCC2)s1	i	i	i	0.3	i	·	·
CCN(CC(=O)Nc1c(F)cccc1F)C(=O)c1ccc(C2SCCS2)cc1	i	i	i	-14.4	i	·	·
Cc1cccc(NC(=O)NC2CCCc3ccccc32)c1 (stereo not drawn)	i	-9.44*	i	-18.2	i	121.0*	0.141*
COC(=O)c1cc(NC(=O)Nc2ccccc2)ccc1Cl	i	i	i	-7.9	i	·	·
COc1cc(C(=O)Nc2cccc(-c3nnc(-c4ccco4)o3)c2)ccc1OC(C)=O	i	-9.52*	i	-13.7	i	113.3*	i
COc1ccc(-c2ccc(C3C(C#N)=C(N)Oc4n[nH]c(C)c43)o2)cc1 (stereo not drawn)	i	-10.9*	i	-16.0	i	89.0*	i
Cc1cc(NC(=O)CON=C(N)CC(=O)Nc2ccccc2Cl)ccc1Br	·	i	·	·	·	·	·
CCCN=C1CC(C)(C)CC(=O)/C1=C(/O)CCC	i	-8.95*	i	-3.2	i	99.0*	i
COc1ccc(N(C)S(=O)(=O)c2cccc(C(=O)OCC(=O)N3CC(C)CC(C)C3)c2)cc1 (stereo not drawn)	·	i	·	·	·	·	·
c1ccc2c(-c3c[nH]c4ccccc34)c3ccccc3nc2c1	i	-9.96*	i	0.6	i	123.0*	i
C/C(CCc1ccccc1)=N\NC(=S)NCCc1ccccc1	i	i	i	-8.2	i	·	·
O=C(O)c1cc(NN=Nc2cccc([N+](=O)[O-])c2)cc([N+](=O)[O-])c1	i	i	i	-7.6	i	·	·
O=C(CSc1ccc2ccccc2n1)Nc1ccc(N2CCOCC2)cc1	i	i	i	-12.5	i	·	·
Nc1ccc(C(=O)N2CCN(S(=O)(=O)/C=C/c3ccccc3)CC2)cc1[N+](=O)[O-]	i	i	i	-10.0	i	·	·
COc1ccc(Cl)cc1S(=O)(=O)NCc1nc2nc(C)cc(C)n2n1	i	i	i	-11.3	i	·	·
Cc1cc(C)n2nc(SCC(=O)c3cc(C)n(CC4CCCO4)c3C)nc2n1 (stereo not drawn)	i	i	i	-5.9	i	·	·
Cc1ccc(S(=O)(=O)N(C)c2ccc(OCc3cccc(C)c3)cc2)cc1	i	-9.31*	i	-14.2	i	108.0*	0.155*
CC(C)(C)c1ccc(/C=C/C(=O)N2CCCCC2)cc1	i	-8.85*	i	2.0	i	107.7*	i
Fc1ccc(-c2cnc(-c3cccs3)o2)cc1	i	-9.56*	i	-5.0	i	92.7*	0.153*
O=C(Nc1cccc(/C=C/c2ccccn2)c1)c1cc(Cl)ccn1	i	-9.44*	i	-14.7	i	109.3*	i
CCc1c(C)[nH]n(-c2nc(-c3ccccc3)cs2)c1=O	i	i	i	-4.8	i	·	·
CCOc1ccc(/C=N/NC(=O)Cc2csc(Nc3cccc(C(F)(F)F)c3)n2)cc1	i	-10.6*	i	-3.8	i	105.7*	i
Cc1ccc(C)c(S(=O)(=O)NCCOC(=O)Nc2sc(=S)n(C)c2C)c1	i	i	i	-3.7	i	·	·
COc1ccc(CNc2oc(Cc3cccc4ccccc34)nc2C#N)cc1	i	-13.5*	i	-8.6	i	90.7*	0.152*
SMILES	KCNQ1 block	KCNK3 inh	KCNK9 inh	hERG rescue	KCNQ1 act	KCNK3 inh conf	KCNK3 noninduced
COc1cccc(NC(=O)CN(C)C(=O)c2cc(S(=O)(=O)Nc3ccccc3OC)ccc2C)c1	·	i	·	·	·	·	·
N#Cc1nc(Cc2ccccc2)oc1N1CCC(C(N)=O)CC1	i	i	i	-6.3	i	·	·
NC(=O)SCC(=O)Nc1ccc(Cl)cc1	i	i	i	-6.8	i	·	·
Cc1cccc(OCCOC(=O)c2c(-c3ccccc3)noc2C)c1	i	-13.2*	i	-6.7	i	108.0*	i
O=[N+]([O-])c1ccc2c3n([n+]([O-])c2c1)CCN=C3c1ccc(Cl)cc1	i	i	i	-4.2	i	·	·
NS(=O)(=O)c1cccc(NC(=O)CSc2nc3ccccc3c(=O)n2Cc2ccco2)c1	·	i	·	·	·	·	·
COc1ccc2c(c1)c(CC(=O)NCc1cc([N+](=O)[O-])ccc1O)c(C)n2C(=O)c1ccc(Cl)cc1	11*	-12.8*	i	-23.1	i	134.7*	0.113*
C=C(C)COc1ccc2c(C)c(CCC(=O)N3C[C@H]4C[C@@H](C3)c3cccc(=O)n3C4)c(=O)oc2c1	i	i	i	-3.9	i	·	·
N#Cc1c(N2CCCCC2)nc(N)c2c(N)nc3c(c12)CC(c1ccccc1)O3 (stereo not drawn)	i	-9.54*	i	-8.3	i	119.0*	0.15*
O=C(COC(=O)c1cc(S(=O)(=O)N2CCc3ccccc3C2)ccc1Cl)NCc1ccco1	i	-9.43*	i	-6.4	i	97.3*	i
CN(C(=O)Nc1ccc(Cl)cc1Cl)C1CCCC1	i	-9.11*	i	-22.1	i	76.0*	i
Cc1nn(S(=O)(=O)c2ccc(Cl)cc2)c(C)c1Sc1ccc([N+](=O)[O-])cc1	i	i	i	-22.8	i	·	·
O=C(Nc1ccc(Br)c(C(F)(F)F)c1)c1ccc(C(F)(F)F)cc1	12*	-10.2*	i	-22.9	i	118.7*	0.103*
CC1CCCN(S(=O)(=O)c2ccc([N+](=O)[O-])cc2)C1 (stereo not drawn)	i	i	i	-3.6	i	·	·
CCOC(=O)c1c(N)sc2c1CCSC2	i	-9.55*	i	-8.0	i	71.7*	i
O=C(Nc1ccccc1N1CCCCC1)c1ccc(OC(F)F)cc1	i	-12.2*	-7.28*	-1.0	i	92.3*	i
COc1ccc(-c2cc(C(=O)Nc3ccccc3N3CCOCC3)c3ccccc3n2)cc1OC	i	-8.74*	i	-19.1	i	95.0*	0.126*
Cc1cccc(C)c1OC(=O)c1ccccc1	·	i	·	·	·	·	·
COc1cccc(NC(=O)Nc2ccncc2)c1	i	i	i	-3.6	i	·	·

Bioassay records as filed in PubChem BioAssay.
